In test [1] the test system is HEK293T. Put plainly: Activation of human STING R232H mutant expressed in HEK293T cells assessed as increase IFN-beta activity at 5 uM […] by dual-luciferase reporter gene assay. The conditions noted are these: filed as activator. It is filed as cell-based. An outline of the steps:
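HEK293T cells were co-transfected using polyjet with pcDNA3.1-hSTING R232H (50 ng), pGL3-IFNβ firefly reporter (400 ng) and pGL4.74-Rluc-TK (50 ng). After 24 h, cells were stimulated with 5 µM CDN for 30 min in digitonin buffer (10 µg/mL digitonin, 1 mM ATP, 0.1 mM GTP, HEPES/KCl/MgCl2), then put back in normal medium. Lysates were taken 12 h later for dual-luciferase readout; mean ± s.e.m., n = 5.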

The target of test [2] is Stimulator of interferon genes protein (Homo sapiens, UniProt Q86WV6). Kind of test: Binding affinity to wild-type human STING-CTD (139-379) expressed in Escherichia coli BL21(D Escherichia ) cells by isothermal titration calorimetry.
Stimulator of interferon genes protein, sequence (Q86WV6 whole entry): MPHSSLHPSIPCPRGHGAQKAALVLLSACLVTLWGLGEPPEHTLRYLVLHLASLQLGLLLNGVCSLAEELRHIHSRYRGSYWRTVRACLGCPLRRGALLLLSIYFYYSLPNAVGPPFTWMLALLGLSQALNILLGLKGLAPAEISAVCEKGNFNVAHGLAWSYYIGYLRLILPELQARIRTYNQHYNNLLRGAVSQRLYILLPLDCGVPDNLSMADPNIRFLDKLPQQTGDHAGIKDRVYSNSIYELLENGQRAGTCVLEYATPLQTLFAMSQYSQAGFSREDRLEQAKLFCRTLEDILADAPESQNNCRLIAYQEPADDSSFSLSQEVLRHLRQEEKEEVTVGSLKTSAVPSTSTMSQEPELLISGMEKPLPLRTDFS
Test [3] in a line: Stability of compound in presence of 20% FBS. An outline of the steps:
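CDN at 0.1 µg/µL was incubated at 37 °C in 20% FBS with 20 mM PBS pH 7.4 and 5 mM MgCl2, against a water control. Aliquots taken at various time points were quenched with EDTA pH 8.0 and centrifuged. They were analysed by HPLC with UV at 254 nm, using 10 mM TEAA/MeCN mobile phase at 25 °C.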

The structures appear in SMILES notation. Calls of active or inactive are those of the source. The rule behind the calls is not given here.

The values that follow come from ChEMBL document CHEMBL4680305, “Synthesis and biological evaluation of all possible inosine-mixed cyclic dinucleotides that activate different hSTING variants” (Bioorg Med Chem, 2021).

`O=c1ccn([C@@H]2O[C@@H]3COP(=O)(O)O[C@@H]4[C@H](O)[C@@H](COP(=O)(O)O[C@@H]2[C@@H]3O)O[C@H]4n2cnc3c(=O)[nH]cnc32)c(=O)[nH]1`: the outcome in test [1] was Active.

`Nc1ncnc2c1ncn2[C@@H]1O[C@@H]2COP(=O)(O)O[C@@H]3[C@H](O)[C@@H](COP(=O)(O)O[C@@H]1[C@@H]2O)O[C@H]3n1cnc2c(O)ncnc21`: the result in test [1] was Active.

On to `O=c1[nH]cnc2c1ncn2[C@@H]1O[C@@H]2COP(=O)(O)O[C@H]3[C@@H](O)[C@H](n4cnc5c(=O)[nH]cnc54)O[C@@H]3COP(=O)(O)O[C@H]2[C@H]1O`, for which the Kd in test [2] was 19.5 µM.

`Nc1nc2c(ncn2[C@@H]2O[C@@H]3COP(=O)(O)O[C@@H]4[C@H](O)[C@@H](COP(=O)(O)O[C@@H]2[C@@H]3O)O[C@H]4n2cnc3c(=O)[nH]cnc32)c(=O)[nH]1`: the result in test [1] was Active.

On to `O=c1[nH]cnc2c1ncn2[C@@H]1O[C@@H]2COP(=O)(O)O[C@@H]3[C@H](O)[C@@H](COP(=O)(O)O[C@@H]1[C@@H]2O)O[C@H]3n1cnc2c(=O)[nH]cnc21`, for which the result in test [1] was Active.

For the compound `Nc1ncnc2c1ncn2[C@@H]1O[C@@H]2COP(=O)(O)O[C@H]3[C@@H](O)[C@H](n4cnc5c(O)ncnc54)O[C@@H]3COP(=O)(O)O[C@@H]1[C@@H]2O`, in test [1], the result was Active.

As to `Nc1ccn([C@@H]2O[C@@H]3COP(=O)(O)O[C@H]4[C@@H](O)[C@H](n5cnc6c(=O)[nH]cnc65)O[C@@H]4COP(=O)(O)O[C@@H]2[C@@H]3O)c(=O)n1`, the result in test [1] was Active.

Consider `O=c1[nH]cnc2c1ncn2[C@@H]1O[C@@H]2COP(=O)(O)O[C@@H]3[C@H](O)[C@@H](COP(=O)(O)O[C@H]2[C@H]1O)O[C@H]3n1cnc2c(=O)[nH]cnc21`, for which, in test [1], the result was Active.

For `Nc1ncnc2c1ncn2[C@@H]1O[C@@H]2COP(=O)(O)O[C@@H]3[C@H](O)[C@@H](COP(=O)(O)O[C@H]2[C@H]1O)O[C@H]3n1cnc2c(=O)[nH]cnc21`, the outcome in test [1] was Active.

Regarding `Nc1ccn([C@@H]2O[C@@H]3COP(=O)(O)O[C@@H]4[C@H](O)[C@@H](COP(=O)(O)O[C@@H]2[C@@H]3O)O[C@H]4n2cnc3c(=O)[nH]cnc32)c(=O)n1`, the outcome in test [1] was Active.

Regarding `Nc1ncnc2c1ncn2[C@@H]1O[C@@H]2COP(=O)(O)O[C@H]3[C@@H](O)[C@H](n4cnc5c(O)ncnc54)O[C@@H]3COP(=O)(O)O[C@H]2[C@H]1O`, the Stability result in test [3] is listed as “Stable”.
